HIV Env fusion: inhibitors of HIV-1 Env-driven cell-cell fusion, primary screen, HeLa-JRFL effector, CEM21 target cells, luciferase. AID 651610, 2012. 1.1% of 360,000 active. inhibition, % at 12.3 µM;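 active = mean replicate inhibition score of at least 50 and every replicate individually at or above 50; inconclusive = only one of the two criteria met; inactive = mean below 50 and not all replicates reaching 50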;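 also: 0% = plate neutral controls and 100% = maraviroc near 300 nM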
SR-BI DiI-HDL act: activators of SR-BI mediated DiI-HDL uptake, primary screen, ldlA[mSR-BI] CHO cells, DiI fluorescence. AID 504775, 2011. activation, % at 12.5 µM. 3 h; 100 = double the neutral-control signal. 0.096% of 320,000 active;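 active = mean replicate activation of at least 60% and every replicate at or above 60%; inconclusive = mean or all-replicate condition met, but not both; inactive = mean below 60% and not all replicates reaching 60%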;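 also: 0% = median plate neutral-control signal and 100% = twice that signal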
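System: CHO ldlA[mSR-BI] cells / Medium: HEPES-buffered (25 mM, pH 7.4) F12 plus 0.5% BSA / Probe or stimulus: labelled HDL, 10 µg/mL / Doses: single compound concentration, delivered by pin transfer / Schedule: 3 h, 37 °C / Measured by: DiI fluorescence, bottom read / Measure: cell-associated DiI fluorescence as measure of HDL uptake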
Rtt109 Vps75: inhibitors of C. albicans Rtt109/Vps75 HAT, primary screen, biochemical, ThioGlo CoA-SH fluorescence, plate reader; Histone acetyltransferase RTT109 (Candida albicans (strain SC5314 / ATCC MYA-2876)), …; purified Rtt109/Vps75, 4 h; inhibition, % at 34.9 µM; 0.16% of 330,000 active;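 active = inhibition of at least 50% in every replicate; inconclusive = best replicate reaches 50% inhibition but some replicates fall short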
Target sequence (Q5AAJ8 whole entry, looked up): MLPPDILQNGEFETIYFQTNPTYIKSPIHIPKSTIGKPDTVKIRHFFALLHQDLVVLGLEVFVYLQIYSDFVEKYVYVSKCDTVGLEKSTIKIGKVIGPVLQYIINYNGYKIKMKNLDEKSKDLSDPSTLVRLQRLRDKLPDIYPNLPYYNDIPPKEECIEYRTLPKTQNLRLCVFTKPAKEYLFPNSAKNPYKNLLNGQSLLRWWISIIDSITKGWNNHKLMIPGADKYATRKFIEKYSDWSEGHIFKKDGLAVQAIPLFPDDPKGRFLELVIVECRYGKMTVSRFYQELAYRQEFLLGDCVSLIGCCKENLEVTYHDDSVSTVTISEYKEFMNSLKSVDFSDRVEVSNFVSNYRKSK
SR-BI DiI inh: inhibitors of SR-BI mediated HDL lipid uptake, primary screen, ldlA[mSR-BI] cells, fluorescence, single point; Scavenger receptor class B member 1 (Mus musculus), Q61009; 0.96% of 320,000 active; ldlA[mSR-BI] CHO cells, DiI-HDL uptake fluorescence, 3 h; inhibition, % at 12.5 µM;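 active = mean replicate inhibition of at least 70% and a set share of replicates each scoring 70 or more; inconclusive = meets just one of the two criteria; inactive = fails both criteria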;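 also: 0% = median of neutral control wells and 100% = median of positive control wells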
PglD DTNB: C. jejuni PglD acetyltransferase inhibitors, primary screen, biochemical, DTNB colorimetric, single point | inhibition, % at 12.5 µM | 0.098% of 360,000 active | AID 602405, 2012 | purified PglD enzyme, DTNB colorimetric CoA detection; in the data active = inhibition above about 16%, passing the limit was not always enough; inconclusive = no clear call, values can overlap the other calls
N-glyco inh: increase of ERlucT glycosylation luciferase signal, primary screen, N-linked glycosylation inhibitor project, D54 ERlucT cells, luminescence, set 2. D54 ERlucT glycosylation luciferase reporter, 24 h; percent of 100 nM tunicamycin response. reporter increase, % at 12.5 µM. 0.23% of 360,000 active. AID 588692, 2011;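 active = mean luciferase reporter signal, scaled so untreated is 0 and the glycosylation-blocking control 100, at or above a set limit in every replicate; inconclusive = mean reaches the limit but not every replicate does; inactive = mean below the limit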;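 also: luciferase carries N-glycosylation sites so blocking glycosylation raises the light; 0% = median of neutral control wells and 100% = median of 100 nM tunicamycin wells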
* = called active by the depositor; ? = inconclusive; / = no result shown; [ ] = remark or other dose. Sampled rows, rich in hits. Any-hit rate of the full collection: about 1.9%.

SMILES | HIV Env fusion | SR-BI DiI-HDL act | Rtt109 Vps75 | SR-BI DiI inh | PglD DTNB | N-glyco inh
Cc1sc2ncnc(N3CCN(S(=O)(=O)c4ccc(Br)cc4)CC3)c2c1C | 78* | 17 | 9 | -17 | 0 | -5
COc1ccccc1C(=O)NCCC(=O)NC1CCCCC1C (centres undefined) | -38 | 10 | 24 | -10 | -1 | 1
Cc1cc(-c2ccccc2)nc(N/N=C/c2cccnc2)n1 | -3 | -32 | 3 | 32 | 1 | 6
C[C@@H](C(=O)NCc1ccc(S(C)(=O)=O)cc1)[C@H]1C[C@]1(C)[C@H](NC(=O)OCc1ccccc1)c1ccccc1 | 55* | / | / | / | / | /
c1ccc(Cc2nnc(Sc3ccccc3)c3ccccc23)cc1 | / | 3 | 6 | -3 | 1 | 36*
Cc1cc(/C=N/NC(N)=S)c(C)n1-c1ccc(Cl)c(Cl)c1 | -14 | -81 | / | 81* | / | -11
CCN=c1scc(-c2ccc3c(c2)NC(=O)CO3)n1N=C1CCCC1 | 47 | -38 | 10 | 38 | -4 | -6
N#Cc1c(N)n(CCc2ccc(F)cc2)c2nc3ccccc3nc12 | / | -26 | 3 | 26 | -2 | 58*
Cn1c(=O)n(C)c2cc([N+](=O)[O-])c(N3CCN(C(=O)c4ccccc4)CC3)cc21 | 55* | 1 | 1 | -1 | -5 | 3
COc1ccc(S(=O)(=O)Nc2ccc3c(c2)CC(=O)N([C@H](C)CO)C[C@H](C)[C@H](CN(C)S(=O)(=O)c2ccc(Cl)cc2)O3)cc1 | 73*[16.7 µM] | / | / | / | 2 | /
C[C@@H]1CN([C@@H](C)CO)C(=O)c2cc(Br)cnc2O[C@@H]1CN(C)C(=O)C1CC1 | -10[16.7 µM] | / | / | / | / | /
CS(=O)(=O)N(Cc1ccc(Cl)cc1)c1ccc(C(=O)NCCC2=CCCCC2)cc1 | 85* | 3 | 4 | -3 | -14 | 0
C[C@H]1CN([C@@H](C)CO)C(=O)Cc2cc(NC(=O)Nc3cccc4ccccc34)ccc2O[C@@H]1CN(C)C(=O)Nc1ccc2c(c1)OCO2 | -14[16.7 µM] | / | / | / | 3 | /
COc1cccc(CNC(=O)C[C@H]2C=C[C@@H](NC(=O)C3CCC3)[C@H](CO)O2)c1 | -22[16.7 µM] | / | / | / | / | /
COc1cc(NC(=O)c2ccc3c(c2)OCCO3)ccc1NC(=O)c1ccccc1Cl | 1 | -89 | -3 | 89* | -1 | -4
CC(=O)OC1c2ccccc2C(=O)N1c1ccccc1C (centres undefined) | 77* | 1 | 4 | -1 | 4 | 2
CCCNC(=O)[C@@H]1[C@@H](CO)[C@@H]2Cn3c(ccc(-c4ccccc4F)c3=O)[C@H]1N2S(C)(=O)=O | / | / | / | / | -2 | /
C[C@@H]1CN([C@@H](C)CO)C(=O)c2cccc(NC(=O)C3CCCCC3)c2O[C@H]1CN(C)Cc1ccncc1 | / | / | / | / | 6 | /
COc1ccc(S(=O)(=O)N[C@@H]2CC[C@@H](CC(=O)NCCc3ccncc3)O[C@@H]2CO)cc1 | 58*[16.7 µM] | / | / | / | -1 | /
COc1ccc(-c2cc(C(=O)N3CCCCCC3)c3ccccc3n2)cc1 | 12 | -75 | -1 | 75* | / | 3
O=c1[nH]c(CS(=O)(=O)c2ccccc2)nc2ccccc12 | / | 19 | -6 | -19 | 2 | -1
Cc1nnc(SCCC(C)C)[nH]c1=O | -176 | 96* | 2 | -96 | -5 | 3
Cc1ccnc(NC(=O)CCNC(=O)c2ccc(Br)cc2)c1 | 57* | / | / | / | 8 | 4
COc1ccc(S(=O)(=O)N(C)C)cc1NC(=O)CN1CCN(C(=O)C2CC2)CC1 | -10 | -8 | -16 | 8 | 2 | 4
CCOC(=O)c1cc(NC(=O)N(C)C2CCCCC2)c(C)nc1C | -7 | -74 | 2 | 74* | -7 | -3
SMILES | HIV Env fusion | SR-BI DiI-HDL act | Rtt109 Vps75 | SR-BI DiI inh | PglD DTNB | N-glyco inh
O=[N+]([O-])c1cccc(-c2nc(-c3ccccc3)c(-c3cccs3)[nH]2)c1 | / | / | -5 | / | -3 | -1
CCCS(=O)(=O)NC(=O)C1(C)CCN(C(=O)COc2ccc(Cl)cc2Cl)C1 (centres undefined) | 56* | / | / | / | 0 | 2
COCC(=O)N(C)C[C@@H]1Oc2cc(-c3ccccc3F)ccc2S(=O)(=O)N([C@H](C)CO)C[C@@H]1C | -5[16.7 µM] | / | / | / | -7 | /
C[C@@H]1CCCCO[C@@H](CN(C)C(=O)CCC(F)(F)F)[C@@H](C)CN([C@@H](C)CO)C(=O)c2cc(NS(C)(=O)=O)ccc2O1 | -1[16.7 µM] | / | / | / | 1 | /
O=C(Nc1ccc(C(=O)N2CCOCC2)cc1)c1cc(-c2cccnc2)nc2ccc(Br)cc12 | 10 | -81 | 13 | 81* | / | 3
CC1(C)CC(N2CCCC2)=CC(=[N+]2CCCC2)C1 | 59* | -14 | 14 | 14 | 14 | 2
C[C@@H]1CN([C@@H](C)CO)S(=O)(=O)c2ccc(C3=CCCC3)cc2O[C@@H]1CN(C)Cc1cccc(C(=O)O)c1 | 7[16.7 µM] | / | / | / | 1 | /
Cc1cc(C)c(S(=O)(=O)c2c(C)cccc2C)c(OCC(C)C)n1 | 78* | 7 | -7 | -7 | -1 | -8
O=[N+]([O-])c1ccc(NC(=S)N2CCN(c3ccccc3)CC2)cc1 | 28 | 75* | -3 | -75 | 6 | 2
CCN(CC)CCOC(=O)/C=C/c1ccccc1 | -4 | 37 | -8 | -37 | / | -1
CCOc1ccc(NC2c3ccccc3C(=O)N2Cc2ccco2)cc1 (centres undefined) | 74* | -25 | -3 | 25 | 4 | -3
Cc1ccc(NC(=O)[C@@H]2CCCN2S(=O)(=O)c2ccccc2C(F)(F)F)cc1S(=O)(=O)N1CCOCC1 | 57* | -1 | 11 | 1 | / | 1
O=C(Nc1ccc(Cl)cc1)N[C@H]1CC[C@@H](CCn2cc(-c3ccccc3F)nn2)O[C@H]1CO | 42[16.7 µM] | / | / | / | 0 | /
c1cnc2ccc(C(c3nnnn3C3CCCCC3)N3CCCCC3)cc2c1 (centres undefined) | 105* | -49 | 17 | 49 | -2 | -1
COc1cc(CN2CCc3ccccc3C2)cc([N+](=O)[O-])c1O | -6 | 6 | 1 | -6 | 5 | 3
